Legend:
Mus musculus [1] = assay: Inhibition of […] induced TNF-alpha release in mice upon oral administration; type: functional
[2] = target: Mitogen-activated protein kinase 14 (Mus musculus, UniProt P47811); assay: Inhibition of murine His-Mitogen-activated protein kinase p38 alpha phosphorylation.
Rattus norvegicus [3] = assay: Percent swelling of joints in rats immunized with Mycobacterium tuberculosis was determined on day 20 after 25 mg/kg peroral administration; type: functional; conditions: route oral
How it was run: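 Female Wistar rats immunized with Mycobacterium tuberculosis at day 0 (adjuvant-induced arthritis); oral dosing 25 mg/kg twice daily from day 14 to 20; joint swelling measured on day 20, expressed as % inhibition of swelling.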

[4] = target: Cyclin-dependent kinase 1 (Homo sapiens) (UniProt P06493); assay: Inhibition of human cyclin-dependent kinase 1 at 10 uM
[5] = target: Mast/stem cell growth factor receptor Kit (Homo sapiens) (UniProt P10721); assay: Inhibition of human c-Kit kinase; conditions: concentration not given here
[6] = target: Fibroblast growth factor receptor (Homo sapiens) (UniProt P22607+P11362+P22455+P21802); assay: Inhibitory activity against human FGFR at 10 uM; type: protein assay
[7] = target: Insulin-like growth factor 1 receptor (Homo sapiens) (UniProt P08069); assay: Inhibition of human insulin-like growth factor I receptor at 10 uM
[8] = target: Proto-oncogene tyrosine-protein kinase Src (Homo sapiens) (UniProt P12931); assay: Inhibition of human c-Src at 10 uM
[9] = target: T1, Epidermal growth factor receptor (Homo sapiens, UniProt P00533); conditions: 10 uM
[10] = Volume of distribution in steady state was determined in rat; type: ADME, organism-based; conditions: in vivo, read-out: Vss
How it was run: (§1)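 Pharmacokinetics were determined in rat. Cmax was measured after a 1 mg/kg oral dose. Oral bioavailability, terminal half-life and steady-state volume of distribution (Vss, L/kg) were reported.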

[11] = Oral bioavailability; type: ADME, organism-based; conditions: rat, in vivo; how it was run: as §1
[12] = Peak plasma concentration at 1 mg/kg peroral administration; type: ADME, organism-based; design: dose 1 mg/kg, route oral; conditions: rat, po; how it was run: as §1
Rattus norvegicus [13] = assay: Dose required to inhibit bovine nasalseptum type II collagen induced arthritis in rats after administration on day 13; type: functional; conditions: 312 h
Cytochrome P450 2C9 = Cytochrome P450 2C9 (Homo sapiens, UniProt P11712); assay: Inhibition of human cytochrome P450 2C9; type: ADME
Cytochrome P450 3A4 = Cytochrome P450 3A4 (Homo sapiens, UniProt P08684); assay: Inhibition of human cytochrome P450 3A4; type: ADME
Cytochrome P450 1A2 = target: T2, Cytochrome P450 1A2 (Homo sapiens, UniProt P05177); assay: Inhibition of human cytochrome P450 1A2; type: ADME
T2 sequence (P05177 whole entry): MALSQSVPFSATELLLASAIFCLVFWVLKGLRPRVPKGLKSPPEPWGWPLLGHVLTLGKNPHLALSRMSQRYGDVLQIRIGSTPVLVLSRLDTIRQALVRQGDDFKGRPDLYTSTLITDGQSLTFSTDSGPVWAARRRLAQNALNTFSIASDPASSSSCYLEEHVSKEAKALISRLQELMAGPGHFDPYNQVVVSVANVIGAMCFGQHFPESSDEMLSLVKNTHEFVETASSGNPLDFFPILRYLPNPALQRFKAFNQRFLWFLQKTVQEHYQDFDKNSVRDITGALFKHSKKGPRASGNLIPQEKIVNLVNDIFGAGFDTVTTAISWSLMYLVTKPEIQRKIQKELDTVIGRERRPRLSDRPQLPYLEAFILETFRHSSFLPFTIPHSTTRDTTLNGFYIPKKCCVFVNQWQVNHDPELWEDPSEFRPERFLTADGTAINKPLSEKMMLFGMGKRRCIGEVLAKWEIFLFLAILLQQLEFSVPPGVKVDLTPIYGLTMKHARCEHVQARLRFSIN

Cytochrome P450 2D6 = Cytochrome P450 2D6 (Homo sapiens, UniProt P10635); assay: Inhibition of human cytochrome P450 2D6; type: ADME
[14] = target: Prostaglandin G/H synthase 1 (Homo sapiens, UniProt P23219); assay: Inhibition of human prostaglandin G/H synthase 1
[15] = target: Mitogen-activated protein kinase 9 (Homo sapiens, UniProt P45984); assay: Inhibit of human c-Jun N-terminal kinase 2
Mus musculus [16] = assay: Dose required to inhibit […] induced TNF-alpha release in mice upon oral administration; type: functional
[17] = target: T1, Epidermal growth factor receptor; assay: (§2) Inhibition of human Epidermal growth factor receptor
[18] = target: T1, Epidermal growth factor receptor; assay: as §2; remark: listed apart in the source
[19] = target: Hepatocyte growth factor receptor (Homo sapiens, UniProt P08581); assay: Inhibit of human Met proto-oncogene tyrosine kinase
[20] = target: RAF proto-oncogene serine/threonine-protein kinase (Homo sapiens) (UniProt P04049); assay: Inhibition of human RAF proto-oncogene serine/threonine-protein kinase at 10 uM

T1 sequence (P00533 whole entry): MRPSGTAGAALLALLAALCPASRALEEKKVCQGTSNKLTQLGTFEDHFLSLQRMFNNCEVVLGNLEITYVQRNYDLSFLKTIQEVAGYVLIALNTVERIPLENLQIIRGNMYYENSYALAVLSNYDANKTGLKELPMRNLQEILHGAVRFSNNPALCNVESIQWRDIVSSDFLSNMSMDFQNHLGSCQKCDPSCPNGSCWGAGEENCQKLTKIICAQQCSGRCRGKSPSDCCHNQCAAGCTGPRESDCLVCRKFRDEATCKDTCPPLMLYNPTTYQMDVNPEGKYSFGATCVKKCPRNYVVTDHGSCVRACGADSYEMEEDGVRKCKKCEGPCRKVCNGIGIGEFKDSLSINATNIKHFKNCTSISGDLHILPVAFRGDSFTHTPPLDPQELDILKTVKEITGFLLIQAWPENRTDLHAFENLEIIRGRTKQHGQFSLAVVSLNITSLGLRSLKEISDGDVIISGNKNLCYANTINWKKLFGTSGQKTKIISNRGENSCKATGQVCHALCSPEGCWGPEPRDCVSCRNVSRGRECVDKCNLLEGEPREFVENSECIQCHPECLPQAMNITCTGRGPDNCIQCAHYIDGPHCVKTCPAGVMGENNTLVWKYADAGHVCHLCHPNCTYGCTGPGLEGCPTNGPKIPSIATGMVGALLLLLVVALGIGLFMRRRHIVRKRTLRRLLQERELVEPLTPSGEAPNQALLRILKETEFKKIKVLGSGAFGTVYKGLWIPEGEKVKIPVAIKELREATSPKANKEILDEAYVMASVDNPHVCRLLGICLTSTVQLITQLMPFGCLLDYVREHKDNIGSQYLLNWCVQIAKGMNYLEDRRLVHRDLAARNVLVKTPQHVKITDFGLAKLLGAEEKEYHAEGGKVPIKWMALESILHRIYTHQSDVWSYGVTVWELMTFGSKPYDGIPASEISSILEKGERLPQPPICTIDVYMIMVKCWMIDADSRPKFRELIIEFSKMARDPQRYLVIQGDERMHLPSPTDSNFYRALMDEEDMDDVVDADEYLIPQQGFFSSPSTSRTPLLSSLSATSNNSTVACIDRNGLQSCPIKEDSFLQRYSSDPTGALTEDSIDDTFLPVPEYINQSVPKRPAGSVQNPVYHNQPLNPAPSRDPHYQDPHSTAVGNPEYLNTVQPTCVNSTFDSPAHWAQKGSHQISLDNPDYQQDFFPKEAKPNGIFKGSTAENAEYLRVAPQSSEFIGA
Chain of Mitogen-activated protein kinase 14 (P47811 whole entry): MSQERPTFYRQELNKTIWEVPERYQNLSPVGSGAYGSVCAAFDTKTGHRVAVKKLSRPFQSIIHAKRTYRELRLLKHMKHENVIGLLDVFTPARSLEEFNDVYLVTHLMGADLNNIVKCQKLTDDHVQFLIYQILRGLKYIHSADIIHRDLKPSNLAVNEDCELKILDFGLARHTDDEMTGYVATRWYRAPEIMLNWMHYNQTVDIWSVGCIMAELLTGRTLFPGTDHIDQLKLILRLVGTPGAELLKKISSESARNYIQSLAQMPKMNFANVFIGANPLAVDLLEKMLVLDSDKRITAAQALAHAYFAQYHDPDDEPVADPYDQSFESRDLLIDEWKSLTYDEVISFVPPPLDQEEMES
Chain of Cytochrome P450 2D6 (P10635 whole entry): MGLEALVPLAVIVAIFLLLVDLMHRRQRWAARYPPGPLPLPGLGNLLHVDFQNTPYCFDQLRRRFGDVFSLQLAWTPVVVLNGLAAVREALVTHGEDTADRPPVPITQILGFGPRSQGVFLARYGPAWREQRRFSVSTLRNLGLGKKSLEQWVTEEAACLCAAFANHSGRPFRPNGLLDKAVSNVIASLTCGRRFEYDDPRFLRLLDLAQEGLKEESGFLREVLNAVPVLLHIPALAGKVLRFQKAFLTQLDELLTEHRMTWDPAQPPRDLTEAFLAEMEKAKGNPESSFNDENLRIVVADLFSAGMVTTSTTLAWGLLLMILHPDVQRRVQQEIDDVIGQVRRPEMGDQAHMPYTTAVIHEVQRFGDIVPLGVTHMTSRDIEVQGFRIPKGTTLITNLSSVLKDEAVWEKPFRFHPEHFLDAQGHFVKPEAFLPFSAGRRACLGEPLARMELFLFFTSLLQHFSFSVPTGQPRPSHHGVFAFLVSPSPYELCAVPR
Chain of Cytochrome P450 3A4 (P08684 whole entry): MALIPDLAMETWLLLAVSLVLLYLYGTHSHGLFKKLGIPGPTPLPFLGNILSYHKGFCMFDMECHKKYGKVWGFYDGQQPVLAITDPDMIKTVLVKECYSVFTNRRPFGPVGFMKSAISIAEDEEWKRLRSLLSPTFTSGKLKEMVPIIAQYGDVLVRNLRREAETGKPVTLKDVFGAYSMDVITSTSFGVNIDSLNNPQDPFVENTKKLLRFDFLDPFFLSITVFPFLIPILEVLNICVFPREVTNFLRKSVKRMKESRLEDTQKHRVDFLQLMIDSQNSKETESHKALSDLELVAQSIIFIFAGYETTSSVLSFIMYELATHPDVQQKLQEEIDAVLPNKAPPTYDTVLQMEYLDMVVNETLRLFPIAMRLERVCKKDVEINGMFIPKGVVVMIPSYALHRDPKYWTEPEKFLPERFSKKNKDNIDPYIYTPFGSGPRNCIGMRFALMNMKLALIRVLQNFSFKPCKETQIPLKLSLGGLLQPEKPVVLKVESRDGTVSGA
Chain of Proto-oncogene tyrosine-protein kinase Src (Homo sapiens) (P12931 2-536 limits assumed): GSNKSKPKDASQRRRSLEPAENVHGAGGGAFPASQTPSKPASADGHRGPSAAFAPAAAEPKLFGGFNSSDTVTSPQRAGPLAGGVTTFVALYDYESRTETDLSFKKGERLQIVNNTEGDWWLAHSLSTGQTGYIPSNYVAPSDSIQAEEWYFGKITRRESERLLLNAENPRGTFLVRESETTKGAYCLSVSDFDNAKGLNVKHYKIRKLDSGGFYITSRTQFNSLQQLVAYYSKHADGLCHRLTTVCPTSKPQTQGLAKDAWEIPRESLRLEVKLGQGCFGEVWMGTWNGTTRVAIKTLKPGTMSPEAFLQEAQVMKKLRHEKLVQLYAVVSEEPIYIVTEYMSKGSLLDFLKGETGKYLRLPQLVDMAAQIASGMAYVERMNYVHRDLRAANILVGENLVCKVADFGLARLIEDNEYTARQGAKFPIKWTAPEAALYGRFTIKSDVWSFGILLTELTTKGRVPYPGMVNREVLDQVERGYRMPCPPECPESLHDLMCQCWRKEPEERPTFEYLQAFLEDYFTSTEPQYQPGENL
Chain of Insulin-like growth factor 1 receptor (Homo sapiens) (P08069 31-736 limits assumed): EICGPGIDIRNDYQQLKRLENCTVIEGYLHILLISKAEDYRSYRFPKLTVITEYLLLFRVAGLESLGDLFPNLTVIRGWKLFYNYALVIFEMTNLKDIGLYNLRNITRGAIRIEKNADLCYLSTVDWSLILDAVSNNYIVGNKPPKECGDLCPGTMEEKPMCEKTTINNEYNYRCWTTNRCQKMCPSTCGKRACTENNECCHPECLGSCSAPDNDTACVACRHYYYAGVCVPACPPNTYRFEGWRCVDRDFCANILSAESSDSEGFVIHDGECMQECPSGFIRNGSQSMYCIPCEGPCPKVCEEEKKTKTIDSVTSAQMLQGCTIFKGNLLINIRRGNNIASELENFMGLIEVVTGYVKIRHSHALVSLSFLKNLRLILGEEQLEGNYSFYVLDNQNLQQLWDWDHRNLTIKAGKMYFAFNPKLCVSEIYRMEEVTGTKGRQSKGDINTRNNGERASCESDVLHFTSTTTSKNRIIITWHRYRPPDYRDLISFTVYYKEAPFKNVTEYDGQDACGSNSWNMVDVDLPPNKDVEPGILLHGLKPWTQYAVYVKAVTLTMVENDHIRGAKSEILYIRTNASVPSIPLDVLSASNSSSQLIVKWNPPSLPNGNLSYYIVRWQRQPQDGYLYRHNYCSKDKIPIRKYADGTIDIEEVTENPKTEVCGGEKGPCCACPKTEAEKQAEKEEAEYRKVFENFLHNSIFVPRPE
Chain of Insulin-like growth factor 1 receptor (Homo sapiens) (P08069 741-1367 limits assumed): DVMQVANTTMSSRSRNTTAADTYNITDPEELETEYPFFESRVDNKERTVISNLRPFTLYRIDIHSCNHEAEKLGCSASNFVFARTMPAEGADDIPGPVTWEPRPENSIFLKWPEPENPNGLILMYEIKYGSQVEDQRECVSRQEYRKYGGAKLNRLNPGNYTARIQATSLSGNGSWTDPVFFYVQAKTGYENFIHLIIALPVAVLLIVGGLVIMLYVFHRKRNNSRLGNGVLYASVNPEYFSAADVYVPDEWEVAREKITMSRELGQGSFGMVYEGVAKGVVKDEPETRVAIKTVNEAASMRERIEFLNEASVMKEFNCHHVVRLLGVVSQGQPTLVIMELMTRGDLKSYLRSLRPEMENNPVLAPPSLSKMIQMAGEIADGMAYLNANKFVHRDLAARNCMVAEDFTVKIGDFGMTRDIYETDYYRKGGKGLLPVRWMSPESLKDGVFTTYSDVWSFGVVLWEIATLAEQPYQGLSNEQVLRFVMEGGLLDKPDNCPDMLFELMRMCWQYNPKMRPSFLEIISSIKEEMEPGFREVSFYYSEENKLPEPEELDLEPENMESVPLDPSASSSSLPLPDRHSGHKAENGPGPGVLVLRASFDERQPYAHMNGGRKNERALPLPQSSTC
Chain of Prostaglandin G/H synthase 1 (P23219 whole entry): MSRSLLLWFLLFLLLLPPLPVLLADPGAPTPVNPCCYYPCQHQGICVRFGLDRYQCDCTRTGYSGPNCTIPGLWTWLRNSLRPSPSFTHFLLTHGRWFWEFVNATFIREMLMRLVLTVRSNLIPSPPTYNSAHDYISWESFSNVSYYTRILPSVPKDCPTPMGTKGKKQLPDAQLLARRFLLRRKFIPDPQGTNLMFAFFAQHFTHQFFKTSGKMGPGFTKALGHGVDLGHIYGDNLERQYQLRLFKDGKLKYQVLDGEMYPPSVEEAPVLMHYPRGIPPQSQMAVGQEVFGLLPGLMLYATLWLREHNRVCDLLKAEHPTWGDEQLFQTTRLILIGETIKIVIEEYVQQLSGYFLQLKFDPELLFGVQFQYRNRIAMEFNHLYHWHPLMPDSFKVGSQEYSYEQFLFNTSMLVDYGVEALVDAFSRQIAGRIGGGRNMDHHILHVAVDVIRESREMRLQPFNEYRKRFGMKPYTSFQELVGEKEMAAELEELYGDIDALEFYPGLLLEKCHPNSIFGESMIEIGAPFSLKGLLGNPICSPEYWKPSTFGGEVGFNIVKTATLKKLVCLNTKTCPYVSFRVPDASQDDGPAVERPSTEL

For `COc1ccc(C#CC(C)(C)N)cc1C(=O)c1ccc(Nc2ccc(F)cc2F)nc1`, the Inhibition (Mus musculus [1]) was 91%, the IC50 [2] was 8 µM and the Swelling (Rattus norvegicus [3]) was 52%.

Compound `O=C(c1ccc(Nc2ccc(F)cc2F)cc1)c1ccccc1Cl` has an Inhibition (Mus musculus [1]) of 6% and an IC50 [2] of 11 µM.

With `Cc1nc2cc(C(=O)c3ccc(Nc4ccc(F)cc4F)cc3)c(Cl)cc2[nH]1` the Inhibition (Mus musculus [1]) was 93%, the IC50 [2] was 0.7 µM and the Swelling (Rattus norvegicus [3]) was 46%.

With `COc1ccc(CCC(C)(C)N)cc1C(=O)c1ccc(Nc2ccc(F)cc2F)cc1` the Inhibition (Mus musculus [1]) was 0% and the IC50 [2] was 113 µM.

Work on `COc1cc2[nH]c(C)nc2cc1C(=O)c1ccc(Nc2ccc(F)cc2F)cc1` yielded an inhibition [4] of 0%, an inhibition [5] of 0% and an inhibition [6] of 0%. It also gave an inhibition [7] of 0%, an Inhibition (Mus musculus [1]) of 90% and a Swelling (Rattus norvegicus [3]) of 50%. It also gave an inhibition [8] of 0% and an inhibition [9] of -10%.

`COc1cc2[nH]c(C)nc2cc1C(=O)c1ccc(Nc2ccc(F)cc2F)nc1` gave a Vd [10] of 1.1 L/kg, a bioavailability [11] of 54% and a Cmax [12] of 607 nM. For the same compound, the Inhibition (Mus musculus [1]) was 57%, the IC50 [2] was 21 µM and the ED50 (Rattus norvegicus [13]) was 8.6 mg/kg. For the same compound, the Swelling (Rattus norvegicus [3]) was 70%.

With `COc1ccc(CCC2(O)CCN(C)CC2)cc1C(=O)c1ccc(Nc2ccc(F)cc2F)cc1` the Inhibition (Mus musculus [1]) was 0% and the IC50 [2] was 51 µM.

`COc1cc2nc(C)[nH]c2cc1C(=O)c1ccc(Nc2ccc(F)cc2F)cc1` showed an IC50 (Cytochrome P450 2C9) of over 2 µM, an IC50 (Cytochrome P450 3A4) of over 2 µM and an IC50 (Cytochrome P450 1A2) of over 2 µM. It also gave an IC50 (Cytochrome P450 2D6) of over 2 µM, an IC50 [2] of 5 µM and an IC50 [14] of over 80 µM. For the same compound, the IC50 [15] was over 10 µM.

Work on `O=C(c1ccc(Nc2ccc(F)cc2F)nc1)c1cc(Br)ccc1Cl` yielded an IC50 [2] of 300 µM.

With `CC(C)(N)C#Cc1ccc(Cl)c(C(=O)c2ccc(Nc3ccc(F)cc3F)nc2)c1` the Inhibition (Mus musculus [1]) was 50%, the IC50 [2] was 19 µM and the Swelling (Rattus norvegicus [3]) was 36%.

Compound `O=C(c1ccc(Nc2ccc(F)cc2F)nc1)c1ccccc1Cl` has an IC50 [2] of 101 µM.

Work on `Cc1nc2cc(C(=O)c3ccc(Nc4ccc(F)cc4F)nc3)c(Cl)cc2[nH]1` yielded an Inhibition (Mus musculus [1]) of 91%, an IC50 [2] of 8 µM and a Swelling (Rattus norvegicus [3]) of 40%.

`CC(C)(N)C#Cc1ccc(Cl)c(C(=O)c2ccc(Nc3ccc(F)cc3F)cc2)c1` showed an Inhibition (Mus musculus [1]) of 85% and an IC50 [2] of 6 µM.

Compound `COc1ccc(CCC(C)(C)O)cc1C(=O)c1ccc(Nc2ccc(F)cc2F)nc1` has an IC50 [2] of 479 µM.

Work on `COc1ccc(C#CC(C)(C)O)cc1C(=O)c1ccc(Nc2ccc(F)cc2F)nc1` yielded an ED50 (Mus musculus [16]) of 23 mg/kg, an Inhibition (Mus musculus [1]) of 88% and an IC50 [2] of 54 µM. For the same compound, the Swelling (Rattus norvegicus [3]) was 23%.

For `COc1ccc(C#CC(C)(C)N)cc1C(=O)c1ccc(Nc2ccc(F)cc2F)cc1`, the Vd [10] was 9 L/kg, the bioavailability [11] was 46% and the Cmax [12] was 59 nM. It also gave an IC50 (Cytochrome P450 2C9) of over 2 µM, an IC50 (Cytochrome P450 3A4) of over 2 µM and an IC50 (Cytochrome P450 1A2) of over 2 µM. The IC50 (Cytochrome P450 2D6) was over 2 µM, the IC50 [17] was 4.4 µM and the IC50 [18] was 8.8 µM. It also gave an inhibition [7] of 0%, an IC50 [19] of 1.5 µM and an Inhibition (Mus musculus [1]) of 95%. The IC50 [2] was 14 µM, the inhibition [20] was 0% and the IC50 [14] was over 80 µM. It also gave a Swelling (Rattus norvegicus [3]) of 51%, an inhibition [8] of -10% and an IC50 [15] of over 10 µM.

Compound `CC(C)(N)CCc1ccc(Cl)c(C(=O)c2ccc(Nc3ccc(F)cc3F)nc2)c1` has an IC50 [2] of 160 µM.

Work on `COc1ccc(/C=C/C2(O)CCN(C)CC2)cc1C(=O)c1ccc(Nc2ccc(F)cc2F)cc1` yielded an Inhibition (Mus musculus [1]) of 68%, an IC50 [2] of 1 µM and a Swelling (Rattus norvegicus [3]) of 47%.

Compound `COc1ccccc1C(=O)c1ccc(Nc2ccc(F)cc2F)cc1` has an Inhibition (Mus musculus [1]) of 0% and an IC50 [2] of 38 µM.

— ChEMBL document CHEMBL1147484, “SAR of benzoylpyridines and benzophenones as p38alpha MAP kinase inhibitors with oral activity” (Bioorg Med Chem Lett, 2004)
